Molecules are shown by their SMILES. Starred links: 1 amine or outer side, 2 acyl side, 3 side chain; linkers in the order of their positions; H or OH if unused. Non-standard residues stand in square brackets, D forms with d. Residues, ends and D or L forms follow the SMILES beside them. *: point of attachment. Gly(2S-L-tryptophyl) = N[C@H](C(=O)O)C(=O)[C@@H](N)Cc1c[nH]c2ccccc12; X1 = O=C1[C@@H](CCC(=O)[*:2])CCC[C@H]1N[*:1]; Cbz = O=C(OCc1ccccc1)* A value given as a limit tells only on which side of the number the result lay.

One assay concerns the target Plasminogen (Homo sapiens, UniProt P00747). Nature of the assay: Inhibitory concentration against plasmin. Put shortly: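 Plasmin is cleaving D-Val-Leu-Lys-pNA, kept constant at its measured KM (167 μM). Reactions were run at 25 °C in 50 mM sodium phosphate buffer, pH 7.4, containing 10% DMSO final. Initial velocity was read as p-nitroaniline release at 405 nm between 30 and 120 s post-mixing. IC50 was determined from inhibited versus uninhibited rates.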

Another assay deals with Prothrombin (Homo sapiens, UniProt P00734). The experiment in a line: Inhibitory concentration against thrombin. Put shortly: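 Thrombin is tested against chromogenic D-Phe-Pip-Arg-pNA at its KM, measured as 45 μM. Conditions were 50 mM sodium phosphate (pH 7.4), 10% DMSO final, 25 °C. p-Nitroaniline formation was followed at 405 nm from 30 to 120 s after mixing to give initial rates, from which IC50 was obtained.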

In a further assay the target is Plasma kallikrein (Homo sapiens, UniProt P03952). The experiment in a line: Inhibitory concentration against kallikrein.
Chain of Plasma kallikrein (P03952 20-390 limits assumed): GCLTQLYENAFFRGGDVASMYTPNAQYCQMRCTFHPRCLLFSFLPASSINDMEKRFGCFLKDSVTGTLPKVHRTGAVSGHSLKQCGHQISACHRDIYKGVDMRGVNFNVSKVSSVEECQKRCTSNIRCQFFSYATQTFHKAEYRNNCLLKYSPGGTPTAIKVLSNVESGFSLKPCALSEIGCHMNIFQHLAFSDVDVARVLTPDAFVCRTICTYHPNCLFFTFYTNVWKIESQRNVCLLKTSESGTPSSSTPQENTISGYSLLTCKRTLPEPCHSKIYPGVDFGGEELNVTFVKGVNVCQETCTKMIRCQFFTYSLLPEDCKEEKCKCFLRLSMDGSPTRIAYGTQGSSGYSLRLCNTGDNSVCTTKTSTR
Chain of Plasma kallikrein (P03952 391-638 limits assumed): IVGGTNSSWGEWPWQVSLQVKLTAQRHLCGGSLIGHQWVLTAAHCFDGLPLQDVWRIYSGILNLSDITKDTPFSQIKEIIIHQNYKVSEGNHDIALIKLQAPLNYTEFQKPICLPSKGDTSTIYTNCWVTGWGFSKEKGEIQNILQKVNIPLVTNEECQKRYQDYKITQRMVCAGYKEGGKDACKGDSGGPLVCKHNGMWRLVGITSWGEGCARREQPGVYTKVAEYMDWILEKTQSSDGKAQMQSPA
Another assay addresses Serine protease 1 (Homo sapiens, UniProt P07477). Nature of the assay: Inhibitory concentration against trypsin. Put shortly:
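For trypsin, the substrate was D-Phe-Pip-Arg-pNA at its KM of 122 μM. Assays were run at 25 °C in 50 mM sodium phosphate pH 7.4 with 10% DMSO final. Initial rates came from the 405 nm p-nitroaniline signal over 30–120 s after mixing. IC50 values came from comparing rates with and without inhibitor.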

Chain of Plasminogen (P00747 97-580 limits assumed): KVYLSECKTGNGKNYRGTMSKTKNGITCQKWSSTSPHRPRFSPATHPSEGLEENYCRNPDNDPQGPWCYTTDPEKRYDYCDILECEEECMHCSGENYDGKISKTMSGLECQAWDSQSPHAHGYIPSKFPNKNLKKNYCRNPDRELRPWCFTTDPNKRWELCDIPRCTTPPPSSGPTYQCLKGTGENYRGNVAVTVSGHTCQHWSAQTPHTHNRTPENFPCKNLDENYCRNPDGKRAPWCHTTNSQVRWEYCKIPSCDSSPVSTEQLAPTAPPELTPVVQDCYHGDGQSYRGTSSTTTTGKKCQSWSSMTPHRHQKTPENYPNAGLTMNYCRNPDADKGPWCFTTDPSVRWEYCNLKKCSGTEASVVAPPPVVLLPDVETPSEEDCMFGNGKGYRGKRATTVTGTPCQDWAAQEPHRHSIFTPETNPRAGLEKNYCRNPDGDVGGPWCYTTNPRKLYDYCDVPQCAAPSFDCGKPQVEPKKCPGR
Chain of Plasminogen (P00747 581-810 limits assumed): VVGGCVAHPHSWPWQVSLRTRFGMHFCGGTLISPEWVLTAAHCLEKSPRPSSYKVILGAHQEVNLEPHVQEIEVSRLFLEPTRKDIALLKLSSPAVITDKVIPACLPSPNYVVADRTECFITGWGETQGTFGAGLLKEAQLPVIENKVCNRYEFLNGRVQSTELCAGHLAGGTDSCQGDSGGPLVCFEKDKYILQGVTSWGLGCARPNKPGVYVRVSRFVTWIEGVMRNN
Chain of Serine protease 1 (P07477 whole entry): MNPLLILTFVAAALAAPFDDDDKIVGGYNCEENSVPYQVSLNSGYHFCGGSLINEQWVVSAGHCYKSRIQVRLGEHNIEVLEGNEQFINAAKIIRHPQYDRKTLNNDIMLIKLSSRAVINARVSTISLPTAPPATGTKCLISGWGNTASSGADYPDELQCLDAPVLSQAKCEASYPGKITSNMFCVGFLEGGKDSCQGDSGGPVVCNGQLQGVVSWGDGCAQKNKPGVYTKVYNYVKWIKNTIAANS

Broadly, the IC50 is the point on the concentration scale where inhibition reaches its midpoint. Read a low IC50 as greater potency in that assay. In the case of `CC[C@H](C)[C@H](N)C(=O)[C@H](NC(=O)[C@@H](NC(=O)CC[C@H]1CCC[C@@H](NC(=O)[C@@H](NC(=O)[C@@H](NC(=O)OCc2ccccc2)C(=O)[C@@H](N)Cc2c[nH]c3ccccc23)C(=O)[C@@H](N)Cc2c[nH]c3ccccc23)C1=O)C(=O)[C@@H](N)Cc1c[nH]c2ccccc12)C(=O)OC`, on Plasminogen, the IC50 was found to be 13.5 µM.
As to `COC(=O)[C@@H](NC(=O)[C@@H](NC(=O)CC[C@H]1CCC[C@@H](NC(=O)[C@@H](NC(=O)[C@@H](NC(=O)OCc2ccccc2)C(=O)[C@@H](N)Cc2c[nH]c3ccccc23)C(=O)[C@@H](N)Cc2c[nH]c3ccccc23)C1=O)C(=O)[C@@H](N)Cc1c[nH]c2ccccc12)C(=O)[C@@H](N)Cc1ccc(O)cc1`, the IC50 is over 400 µM at Prothrombin, over 400 µM against Plasma kallikrein, 2.7 µM at Plasminogen and over 400 µM on Serine protease 1.
In turn, `COC(=O)[C@@H](NC(=O)[C@@H](NC(=O)CC[C@H]1CCC[C@@H](NC(=O)[C@@H](NC(=O)[C@@H](NC(=O)OCc2ccccc2)C(=O)[C@@H](N)Cc2c[nH]c3ccccc23)C(=O)[C@@H](N)Cc2c[nH]c3ccccc23)C1=O)C(=O)[C@@H](N)Cc1c[nH]c2ccccc12)C(=O)[C@@H](N)C(C)C` returned an IC50 against Plasminogen of 14.1 µM.
On Plasminogen, `COC(=O)[C@@H](NC(=O)[C@@H](NC(=O)CC[C@H]1CCC[C@@H](NC(=O)[C@@H](NC(=O)[C@@H](NC(=O)OCc2ccccc2)C(=O)[C@@H](N)Cc2c[nH]c3ccccc23)C(=O)[C@@H](N)Cc2c[nH]c3ccccc23)C1=O)C(=O)[C@@H](N)Cc1c[nH]c2ccccc12)C(=O)[C@@H](N)CC(C)C` gave a half-maximal inhibitory concentration (IC50) of 3.2 µM.
On Plasminogen, `COC(=O)[C@@H](NC(=O)[C@@H](NC(=O)CC[C@H]1CCC[C@@H](NC(=O)[C@@H](NC(=O)[C@@H](NC(=O)OCc2ccccc2)C(=O)[C@@H](N)Cc2c[nH]c3ccccc23)C(=O)[C@@H](N)Cc2c[nH]c3ccccc23)C1=O)C(=O)[C@@H](N)Cc1c[nH]c2ccccc12)C(=O)[C@H](C)N` gave an IC50 of 6.6 µM.
On to `COC(=O)[C@@H](NC(=O)[C@@H](NC(=O)CC[C@H]1CCC[C@@H](NC(=O)[C@@H](NC(=O)[C@@H](NC(=O)OCc2ccccc2)C(=O)[C@@H](N)Cc2c[nH]c3ccccc23)C(=O)[C@@H](N)Cc2c[nH]c3ccccc23)C1=O)C(=O)[C@@H](N)Cc1c[nH]c2ccccc12)C(=O)[C@@H](N)Cc1ccccc1`, for which 3.3 µM corresponded to half-maximal inhibition against Plasminogen (IC50).
In the case of `COC(=O)[C@@H](NC(=O)[C@@H](NC(=O)CC[C@H]1CCC[C@@H](NC(=O)[C@@H](NC(=O)[C@@H](NC(=O)OCc2ccccc2)C(=O)[C@@H](N)Cc2c[nH]c3ccccc23)C(=O)[C@@H](N)Cc2c[nH]c3ccccc23)C1=O)C(=O)[C@@H](N)Cc1c[nH]c2ccccc12)C(=O)[C@@H](N)Cc1c[nH]c2ccccc12` (Cbz-[Gly(2S-L-tryptophyl)][Gly(2S-L-tryptophyl)][X1][Gly(2S-L-tryptophyl)][Gly(2S-L-tryptophyl)]-OMe), at Plasminogen, the IC50 was 3.6 µM.

These data come from ChEMBL document CHEMBL1140375, “Selective inhibitors of the serine protease plasmin: probing the S3 and S3' subsites using a combinatorial library” (J Med Chem, 2005).
